Laboratory results as given in ChEMBL document CHEMBL1128722, “Mechanism-based isocoumarin inhibitors for human leukocyte elastase. Effect of the 7-amino substituent and 3-alkoxy group in 3-alkoxy-7-amino-4-chloroisocoumarins on inhibitory potency” (J Med Chem, 1995).

Key:
[1] = target: T1, Neutrophil elastase (Homo sapiens) (UniProt P08246); experiment: Inhibition of human leukocyte elastase(HLE) at 0.7-1.7 uM
T1 sequence (whole entry): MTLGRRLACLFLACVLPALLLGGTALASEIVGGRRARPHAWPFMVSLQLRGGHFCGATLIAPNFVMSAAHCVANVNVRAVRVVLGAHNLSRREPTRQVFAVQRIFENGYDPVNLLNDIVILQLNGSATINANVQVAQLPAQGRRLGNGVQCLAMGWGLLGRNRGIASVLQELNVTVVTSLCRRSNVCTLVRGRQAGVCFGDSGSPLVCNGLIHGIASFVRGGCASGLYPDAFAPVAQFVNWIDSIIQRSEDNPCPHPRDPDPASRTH
How it was run: (§1)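 Kitz–Wilson incubation method. Enzyme was preincubated with inhibitor (added in DMSO) in 0.1 M HEPES, 0.5 M NaCl, pH 7.5, at 25 °C. Aliquots were taken over time and diluted into pNA substrate: HLE MeO-Suc-Ala-Ala-Pro-Val-pNA (0.2–0.5 mM), PPE Suc-Ala-Ala-Ala-pNA, ChT and Cat G Suc-Val-Pro-Phe-pNA (0.4–0.5 mM). Release was read at 410 nm. kobs/[I] from ln(v0/vt) vs time. Mean of two determinations. Fast rates measured with equimolar inhibitor and enzyme.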

[2] = target: T2, Cathepsin G (Homo sapiens) (UniProt P08311); experiment: Inhibition of cathepsin G at 35-710 uM; how it was run: as §1
T2 sequence (whole entry): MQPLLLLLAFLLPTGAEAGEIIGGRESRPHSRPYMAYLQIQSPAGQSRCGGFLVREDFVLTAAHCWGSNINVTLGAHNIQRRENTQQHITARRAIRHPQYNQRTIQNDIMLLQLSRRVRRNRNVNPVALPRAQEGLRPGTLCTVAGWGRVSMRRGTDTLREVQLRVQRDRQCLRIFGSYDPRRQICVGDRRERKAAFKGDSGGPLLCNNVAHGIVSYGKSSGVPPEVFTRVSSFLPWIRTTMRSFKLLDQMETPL

[3] = target: T3, Chymotrypsin-like elastase family member 2A (Sus scrofa) (UniProt P08419); experiment: The second order inactivation rate constant expressed as inhibition of porcine pancreatic elastase (PPE).Inhibitor concentrations were 0.04-2.0 mM
T3 sequence (whole entry): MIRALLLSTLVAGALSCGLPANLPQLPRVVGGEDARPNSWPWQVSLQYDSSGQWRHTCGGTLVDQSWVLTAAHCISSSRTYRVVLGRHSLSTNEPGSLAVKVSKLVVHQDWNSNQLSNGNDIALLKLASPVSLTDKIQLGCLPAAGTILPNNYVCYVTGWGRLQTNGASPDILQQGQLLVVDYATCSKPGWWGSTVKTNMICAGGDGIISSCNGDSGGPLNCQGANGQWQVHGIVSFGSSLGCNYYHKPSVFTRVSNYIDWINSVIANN

[4] = target: T1, Neutrophil elastase (Homo sapiens); experiment: The second order inactivation rate constant expressed as inhibition of human leukocyte elastase (HLE). Inhibitor concentrations were 0.07-710 uM; how it was run: as §1
[5] = target: T1, Neutrophil elastase (Homo sapiens); experiment: Second order inactivation rate constant for inhibition of human leukocyte elastase.; how it was run: as §1
[6] = Half-life for hydrolysis was determined from kinetic constant.; type: ADME
How it was run: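 Spontaneous hydrolysis in 0.1 M HEPES, 0.5 M NaCl, pH 7.5, 10% v/v DMSO final, 25 °C. Inhibitor added from 2.9–5.0 mM DMSO stock. Ring opening followed as absorbance decrease at 385 nm (ε385 = 3300 M⁻¹ cm⁻¹). Half-life from the first-order rate. Two determinations, standard errors ±15% or less.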

[7] = target: T1, Neutrophil elastase (Homo sapiens); experiment: Inhibition of human leukocyte elastase.; how it was run: as §1
[8] = target: T2, Cathepsin G (Homo sapiens); experiment: Inhibition of cathepsin G(Cat G) at 35-710 uM; how it was run: as §1

| SMILES | K obs / 1 [3] [M⁻¹ s⁻¹] | K obs / 1 [4] [M⁻¹ s⁻¹] | also measured |
| --- | --- | --- | --- |
| CCCOc1oc(=O)c2cc(NC(C)=O)ccc2c1Cl |  |  | k obs / 1 [1]: > 190000 M⁻¹ s⁻¹ |
| CCCOc1oc(=O)c2cc(NC(=O)CCc3ccccc3)ccc2c1Cl |  |  | k obs / 1 [1]: > 250000 M⁻¹ s⁻¹ |
| O=C(Cc1ccccc1)Nc1ccc2c(Cl)c(OCCBr)oc(=O)c2c1 | 4950 | 480000 | K obs / 1 [2]: 70 M⁻¹ s⁻¹ |
| O=C(Nc1ccc2c(Cl)c(OCCBr)oc(=O)c2c1)NC(c1ccccc1)c1ccccc1 | 6 | 4410 |  |
| COc1oc(=O)c2cc(N)ccc2c1Cl |  |  | k obs / 1 [5]: 10000 M⁻¹ s⁻¹; half-life [6]: 3.3 h; [I] [7]: 6 µM |
| O=c1oc(OCCBr)c(Cl)c2ccc(NC(=S)Nc3ccccc3)cc12 | 1250 | > 480000 | K obs / 1 [2]: 200 M⁻¹ s⁻¹ |
| CC(C)(C)OC(=O)N[C@@H](Cc1ccccc1)C(=O)Nc1ccc2c(Cl)c(OCCBr)oc(=O)c2c1 | 50 | 146000 | inhibition [8]: 19% |
| C[C@@H](NC(=O)Nc1ccc2c(Cl)c(OCCBr)oc(=O)c2c1)c1ccccc1 | 2660 | > 570000 | inhibition [8]: 21% |
| CC(C)(C)CC(=O)Nc1ccc2c(Cl)c(OCCBr)oc(=O)c2c1 | 3650 |  | K obs / 1 [2]: 240 M⁻¹ s⁻¹ |
| C[C@H](NC(=O)OC(C)(C)C)C(=O)N[C@@H](C)C(=O)Nc1ccc2c(Cl)c(OCCBr)oc(=O)c2c1 | 1670 | 230000 | K obs / 1 [2]: 46 M⁻¹ s⁻¹ |
| COC(=O)CCCC(=O)Nc1ccc2c(Cl)c(OCCBr)oc(=O)c2c1 | 2730 | > 170000 |  |
| O=C(Cc1ccccc1)Nc1ccc2c(Cl)c(OCCCBr)oc(=O)c2c1 | 28 | 32400 | inhibition [8]: 28% |
| CC(C)Oc1oc(=O)c2cc(N)ccc2c1Cl |  |  | k obs / 1 [5]: 2000 M⁻¹ s⁻¹; [I] [7]: 26 µM |
| O=C(Nc1ccccc1)Nc1cccc(C(=O)NC(Cc2ccccc2)C(=O)Nc2ccc3c(Cl)c(OCCBr)oc(=O)c3c2)c1 (centres undefined) | 300 | 21000 |  |
| O=C(Nc1ccc2c(Cl)c(OCCBr)oc(=O)c2c1)Nc1cccc2ccccc12 | 76 | 390000 | inhibition [8]: 22% |
| O=C1CC(c2ccccc2)CC(=O)N1c1ccc2c(Cl)c(OCCBr)oc(=O)c2c1 | 75 | 85000 | half-life [6]: > 48 h |
| CC(C)(C)NC(=O)Nc1ccc2c(Cl)c(OCCBr)oc(=O)c2c1 | 6600 |  | K obs / 1 [2]: 56 M⁻¹ s⁻¹ |
| CC(=O)Nc1ccc2c(Cl)c(OCCCBr)oc(=O)c2c1 | 24 | 24400 | K obs / 1 [2]: 170 M⁻¹ s⁻¹ |
| Cc1cccc(C(=O)N[C@@H](Cc2ccccc2)C(=O)Nc2ccc3c(Cl)c(OCCBr)oc(=O)c3c2)c1 | 3500 | 31000 |  |
| O=C(NCc1ccccc1)Nc1ccc2c(Cl)c(OCCBr)oc(=O)c2c1 | 3010 | 480000 | inhibition [8]: 23% |
| CC(C)(C)OC(=O)N[C@H](Cc1ccccc1)C(=O)Nc1ccc2c(Cl)c(OCCBr)oc(=O)c2c1 | 30 | 160000 | inhibition [8]: 19% |
| O=C(O)c1cccc(N/C(S)=N/c2ccc3c(Cl)c(OCCBr)oc(=O)c3c2)c1 |  | > 240000 | K obs / 1 [2]: 320 M⁻¹ s⁻¹ |
| O=C(O)c1ccc(N/C(S)=N/c2ccc3c(Cl)c(OCCBr)oc(=O)c3c2)cc1 |  | > 390000 | K obs / 1 [2]: 450 M⁻¹ s⁻¹ |
| C[C@H](NC(=O)Nc1ccc2c(Cl)c(OCCBr)oc(=O)c2c1)c1cccc2ccccc12 | 40 | 170000 |  |
| CCCOc1oc(=O)c2cc(NC(=O)c3cccc([N+](=O)[O-])c3)ccc2c1Cl |  |  | k obs / 1 [1]: > 210000 M⁻¹ s⁻¹ |

| SMILES | K obs / 1 [3] [M⁻¹ s⁻¹] | K obs / 1 [4] [M⁻¹ s⁻¹] | also measured |
| --- | --- | --- | --- |
| O=C(Nc1ccccc1)Nc1ccc(C(=O)NC(Cc2ccccc2)C(=O)Nc2ccc3c(Cl)c(OCCBr)oc(=O)c3c2)cc1 (centres undefined) | 130 | 6100 |  |
| O=C(CCc1ccccc1)Nc1ccc2c(Cl)c(OCCBr)oc(=O)c2c1 | 11 |  |  |
| O=C(N[C@@H](Cc1ccccc1)C(=O)Nc1ccc2c(Cl)c(OCCBr)oc(=O)c2c1)c1ccccc1 | 11 | 30000 |  |
| O=C(NCc1ccccc1)Nc1ccc2c(Cl)c(OCCCBr)oc(=O)c2c1 | 13 | 15600 | inhibition [8]: 21% |
| C[C@@H](OC(=O)Nc1ccccc1)C(=O)Nc1ccc2c(Cl)c(OCCBr)oc(=O)c2c1 | 13 | 140000 | half-life [6]: 6.4 h |
| COCCOc1oc(=O)c2cc(N)ccc2c1Cl |  |  | k obs / 1 [5]: 390 M⁻¹ s⁻¹; [I] [7]: 7.8 µM |
| CC(C)(C)OC(=O)N[C@@H](Cc1c[nH]c2ccccc12)C(=O)Nc1ccc2c(Cl)c(OCCBr)oc(=O)c2c1 | 12 | 170000 | half-life [6]: 26 h |
| CCCOc1oc(=O)c2cc(NC(=O)CC(C)C)ccc2c1Cl |  |  | k obs / 1 [1]: > 220000 M⁻¹ s⁻¹ |
| CCCOc1oc(=O)c2cc(NC(=O)CSC)ccc2c1Cl |  |  | k obs / 1 [1]: > 150000 M⁻¹ s⁻¹ |
| Cc1ccc(C(=O)N[C@@H](Cc2ccccc2)C(=O)Nc2ccc3c(Cl)c(OCCBr)oc(=O)c3c2)cc1 | 32 | 49000 |  |
| O=c1oc(OCCBr)c(Cl)c2ccc(N[N+](=O)[O-])cc12 | 6330 | 65600 | K obs / 1 [2]: 710 M⁻¹ s⁻¹ |
| COC(=O)CCC(=O)Nc1ccc2c(Cl)c(OCCBr)oc(=O)c2c1 | 1500 |  |  |
| COCCOCCOc1oc(=O)c2cc(N)ccc2c1Cl |  |  | k obs / 1 [5]: 33 M⁻¹ s⁻¹; [I] [7]: 710 µM |
| O=C(O)CCC(=O)N[C@@H](Cc1ccccc1)C(=O)Nc1ccc2c(Cl)c(OCCBr)oc(=O)c2c1 | 1900 | 40000 | half-life [6]: 2.5 h |
| CC(C)NC(=O)Nc1ccc2c(Cl)c(OCCBr)oc(=O)c2c1 | 4470 | 646000 | K obs / 1 [2]: 77 M⁻¹ s⁻¹ |
| CCCOc1oc(=O)c2cc(NC(=O)OCC)ccc2c1Cl |  |  | k obs / 1 [1]: > 180000 M⁻¹ s⁻¹ |
| CC(C)COc1oc(=O)c2cc(N)ccc2c1Cl |  |  | k obs / 1 [5]: 2700 M⁻¹ s⁻¹; [I] [7]: 50 µM |
| C[C@@H](NC(=O)Nc1ccc2c(Cl)c(OCCBr)oc(=O)c2c1)c1cccc2ccccc12 | 20 | 310000 | half-life [6]: > 48 h |
| CC(Br)COc1oc(=O)c2cc(N)ccc2c1Cl (centres undefined) | 62 | 24000 | K obs / 1 [2]: 150 M⁻¹ s⁻¹ |
| CCCOc1oc(=O)c2cc(NC(=O)CCC)ccc2c1Cl |  |  | k obs / 1 [1]: > 120000 M⁻¹ s⁻¹ |
| CC(Br)COc1oc(=O)c2cc([N+](=O)[O-])ccc2c1Cl (centres undefined) | 1060 |  | K obs / 1 [2]: 1660 M⁻¹ s⁻¹ |
| O=C(Nc1ccccc1)Nc1ccc2c(Cl)c(OCCCBr)oc(=O)c2c1 | 4 |  | inhibition [8]: 17% |
| C[C@H](NC(=O)Nc1ccc2c(Cl)c(OCCBr)oc(=O)c2c1)c1ccccc1 | 9900 | > 440000 | K obs / 1 [2]: 77 M⁻¹ s⁻¹ |
| CCCOc1oc(=O)c2cc(NC(=O)[C@@H](NC(=O)OC(C)(C)C)C(C)C)ccc2c1Cl |  |  | k obs / 1 [1]: 64000 M⁻¹ s⁻¹ |
